The list is not random: actives were taken first. Their share in the collection is about 4%.
Mdm2 MdmX PPI: human Mdm2/MdmX binding inhibition; O15151+Q00987; SaOS-2 split-luciferase Mdm2/MdmX complementation, luminescence; inhibition, % at 8 µM; 330,000 tested, 3% active;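 active = inhibition of at least 50% at 8 µM in the primary screen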
Exocytosis inh: lytic granule exocytosis inhibition; 360,000 tested, 0.66% active; inhibition, % at 10 µM; TALL-104 LAMP-1 surface exposure, flow cytometry; cells stimulated with thapsigargin and PMA; AID 651702;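 active = inhibition above about 55%, limit read from the data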
CHOP UPR activ: apoptotic UPR (CHOP) activation. CHO-CHOP luciferase reporter, luminescence; percent of tunicamycin response over DMSO baseline. activation, % at 10 µM. 330,000 tested, 0.34% active. AID 449763;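 active = at 10 µM dose, activation of 40% or more, normalized to positive control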;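 also: 100% = tunicamycin at 10 µg/mL and 0% = DMSO alone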
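Material: CHO-CHOP cells, stable luciferase reporter of PERK-eIF2a-CHOP signalling; quantity: 500 reporter cells seeded per well; buffer or medium: F12 medium containing 10% fetal bovine serum; compound: one dose, 10 µM in 0.5% DMSO; incubation: 6 h compound treatment, 37 °C; measured by: Steady-Glo luciferase luminescence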
XBP1 UPR activ: adaptive UPR (XBP1) activation; 330,000 tested, 0.33% active; CHO-XBP1 luciferase reporter, IRE1-XBP1 UPR activation, luminescence; percent of tunicamycin response, DMSO as zero; activation, % at 20 µM;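 active = versus positive control, 20 µM dose yields 30% or more activation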;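 also: 100% = tunicamycin at 10 µg/mL and 0% = DMSO only wells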
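Material: IRE1-XBP1 luciferase reporter CHO line / Quantity: one thousand reporter cells per well / Buffer or medium: F12 with 10% serum / Compound: 20 µM single concentration, DMSO 1% / Times: 6 h treatment, 37 °C / Detection: Steady-Glo luciferase glow luminescence, 10 min after reagent addition / Benchmarks: tunicamycin high, DMSO low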
ABHD5 PLIN5 PPI: ABHD5-PLIN5 protein interaction inhibition. Q00G26+Q8WTS1. Split G. princeps luciferase complementation, luminescence, 4 h. inhibition, % at 4 µM. 360,000 tested, 0.78% active;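 active = inhibition above the mean inhibition across every tested compound plus 3 SD, cut at about 22% in these data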;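 also: 0% = DMSO only wells and the 100% control is not disclosed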
Target sequence (Q00G26 whole entry, looked up): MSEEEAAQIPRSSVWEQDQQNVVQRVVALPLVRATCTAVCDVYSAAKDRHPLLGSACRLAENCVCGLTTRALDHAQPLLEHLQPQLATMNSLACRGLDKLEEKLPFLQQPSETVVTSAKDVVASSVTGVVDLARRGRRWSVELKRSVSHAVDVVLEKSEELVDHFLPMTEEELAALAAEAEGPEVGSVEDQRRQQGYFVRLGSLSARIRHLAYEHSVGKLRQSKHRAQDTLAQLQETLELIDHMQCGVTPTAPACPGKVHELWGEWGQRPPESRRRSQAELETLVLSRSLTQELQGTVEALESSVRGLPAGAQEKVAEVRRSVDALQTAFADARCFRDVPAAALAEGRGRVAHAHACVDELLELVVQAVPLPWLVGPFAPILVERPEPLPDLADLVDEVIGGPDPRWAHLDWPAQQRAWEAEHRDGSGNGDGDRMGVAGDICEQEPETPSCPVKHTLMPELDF
Target sequence (Q8WTS1 whole entry, looked up): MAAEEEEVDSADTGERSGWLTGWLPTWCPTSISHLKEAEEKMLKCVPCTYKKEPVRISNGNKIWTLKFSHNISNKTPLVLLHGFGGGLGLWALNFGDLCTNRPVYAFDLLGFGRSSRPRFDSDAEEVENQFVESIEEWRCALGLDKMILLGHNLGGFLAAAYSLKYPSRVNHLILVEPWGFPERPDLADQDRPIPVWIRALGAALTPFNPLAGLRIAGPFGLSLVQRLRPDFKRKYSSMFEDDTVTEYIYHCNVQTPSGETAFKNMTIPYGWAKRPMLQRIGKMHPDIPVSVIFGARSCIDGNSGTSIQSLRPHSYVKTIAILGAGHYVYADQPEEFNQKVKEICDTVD
ABHD5 PLIN5 conf: ABHD5-PLIN5 interaction inhibition, confirmed; shares compounds with ABHD5 PLIN5 PPI; biochemical ABHD5-PLIN5 interaction, luminescence; inhibition, % at 4 µM; 2,200 tested, 67% active; in the data active = inhibition above about 23%;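 also: 0% = DMSO vehicle wells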
HNF4 split-luc: counter-screen for ABHD5-PLIN5 inhibitors: HNF4 split-luciferase; HNF4 dimerization, luminescence, biochemical; shares compounds with ABHD5 PLIN5 PPI; 2,200 tested, 77% active; inhibition, % at 4 µM; AID 651674;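 active = mean inhibition across replicate wells exceeding the computed hit threshold, cut at about 13% in these data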;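 also: light from luciferase halves that rejoin when HNF4 fusion proteins dimerize; 0% = DMSO only wells and the 100% control is not given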
Granule exo CP1: blocks lytic granule exocytosis | shares compounds with Exocytosis inh | TALL-104 cells, LAMP-1 externalization, flow cytometry; stimulated with PMA plus thapsigargin | inhibition, % at 10 µM | 1,500 tested, 11% active; in the data active = inhibition above about 60%;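 also: 0% = stimulated vehicle wells and 100% = unstimulated wells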
Active calls of the source: *; / = no result shown.

SMILES | Mdm2 MdmX PPI | Exocytosis inh | CHOP UPR activ | XBP1 UPR activ | ABHD5 PLIN5 PPI | Granule exo CP1 | others
C/C(=N\Nc1ncc(Cl)cc1Cl)c1ccc(OC(F)F)cc1 | -9 | -2 | 1 | 0 | -7 | /
COc1cccc(/C=N/NC(=O)CCn2c3ccccc3c3ccccc32)c1 | 11 | 11 | -3 | -1 | 4 | /
COc1ccc(CCNS(=O)(=O)c2ccc3c(c2)CC(C)N3C(=O)C2CC2)cc1OC (configuration not stated) | / | -2 | / | / | 12 | /
Cc1ccc(-c2nn(-c3ccccc3)cc2CN(Cc2ccccc2)C(=O)c2ccco2)o1 | 35 | 108* | 5 | 1 | 38* | 104* | ABHD5 PLIN5 conf=15;HNF4 split-luc=21*
O=C1ON=C(c2ccccc2)/C1=C/c1ccc(-c2ccccc2[N+](=O)[O-])o1 | / | 70* | / | / | 35* | 99* | ABHD5 PLIN5 conf=102*;HNF4 split-luc=107*
CN(C)CCN(C(=O)c1ccc(S(=O)(=O)N2CCCC2)cc1)c1nc2ccc(Br)cc2s1 | 14 | 1 | 4 | 2 | 0 | /
N#C/C(=C/c1ccc(N2CCCCC2)o1)C(=O)Nc1ccc2ccccc2c1 | / | 63* | / | / | 26* | / | ABHD5 PLIN5 conf=37*;HNF4 split-luc=31*
Cc1oc(=O)c(NC(=O)c2ccc(Cl)cc2)cc1C(=O)c1ccccc1 | 1 | 103* | 14 | 11 | 46* | -9 | ABHD5 PLIN5 conf=11;HNF4 split-luc=95*
COc1ccccc1NC(=S)NC1CCCCCCCCCCC1 | 50 | -28 | 1 | 3 | -3 | /
S=c1nccc(-c2ccc3c(c2)CCO3)[nH]1 | 13 | 59* | 3 | 1 | 4 | -12
Cc1coc2c1c(C)cc1oc(=O)c(Cc3ccccc3)c(C)c12 | -8 | 63* | -2 | 1 | -1 | -11
COc1cccc(NC(=O)c2sc3nc(N4CCOCC4)c4c(c3c2N)CCCC4)c1 | -29 | 69* | 6 | 1 | -2 | -16
CCc1c(C)nc2cc(-c3ccccc3)[nH]n2c1=O | -80 | -2 | 5 | 2 | -6 | /
CCOC(=O)c1c(CSc2ccc(C)cc2)n(C)c2cc(Br)c(O)c(CN(C)C)c12 | 31 | 34 | 1 | 1 | 7 | /
O=C(COC(=O)c1c2c(nc3ccccc13)CCCC2)Nc1ccc2c(c1)OCO2 | 41 | 1 | -1 | 6 | 5 | /
O=C1c2ccccc2C(=O)C1c1ccnc2ccccc12 | 45 | -1 | -7 | -5 | 6 | /
Cc1nc2ccccc2n1CC(O)Cn1c2ccccc2c2ccccc21 (configuration not stated) | 40 | 58* | 1 | 1 | 29* | -10 | ABHD5 PLIN5 conf=9;HNF4 split-luc=25*
Cc1oc(-c2ccc(Cl)cc2)nc1CN1CCC(C(=O)NCCCN2CCCC2=O)CC1 | 21 | -5 | -2 | 0 | 4 | /
Cc1cc(N/N=C/c2cccc([N+](=O)[O-])c2)nc(-n2nc(C)cc2C)n1 | 15 | 1 | 0 | 1 | 5 | /
CCCCCCCNC(=O)C1(CC2CC(c3cccc(Br)c3)=NO2)CCN(C(=O)Cc2ccc(F)cc2)CC1 (configuration not stated) | 36 | -3 | 1 | 1 | -4 | /
CC1S/C(=N/N=C2CCC(C(C)(C)C)CC2)NC1=O (configuration not stated) | -2 | -1 | 0 | 2 | -7 | /
N#CC1C(=O)c2ccccc2C1c1ccccc1 (configuration not stated) | / | 64* | / | / | 73* | -14 | ABHD5 PLIN5 conf=8;HNF4 split-luc=98*
O=[N+]([O-])c1ccc(N2CCN(S(=O)(=O)c3ccccc3)CC2)cc1NCCN1CCOCC1 | 0 | -2 | -1 | -2 | 23* | / | ABHD5 PLIN5 conf=2;HNF4 split-luc=9
Cc1nn(-c2ccccc2)c2nc(-c3cccs3)cc(C(=O)NN)c12 | 23 | -1 | 0 | -5 | 5 | /
Cc1ccc(S(=O)(=O)c2c(N)n(Cc3ccco3)c3nc4ccccc4nc23)cc1C | 0 | 3 | -1 | -1 | 28* | / | ABHD5 PLIN5 conf=52*;HNF4 split-luc=48*
SMILES | Mdm2 MdmX PPI | Exocytosis inh | CHOP UPR activ | XBP1 UPR activ | ABHD5 PLIN5 PPI | Granule exo CP1 | others
CS(=O)(=O)c1nc(-c2ccc(F)cc2)cc(C(F)(F)F)n1 | / | 86* | / | / | 51* | 18 | ABHD5 PLIN5 conf=63*;HNF4 split-luc=99*
Cc1ccc2c(c1)c1c3n2CCN(C(=O)C2CC2)C3CCC1 (configuration not stated) | -53 | -1 | 1 | 4 | 3 | /
COCc1cc(=O)n2[nH]c(N)nc2n1 | -15 | -4 | 3 | -1 | -1 | /
Cc1ccccc1OCC(O)Cn1c(NCc2ccccc2)nc2c1c(=O)[nH]c(=O)n2C (configuration not stated) | 15 | 6 | -1 | -1 | 3 | /
COc1cc(S(=O)(=O)Nc2cc(C)cc(C)c2)ccc1F | 19 | 7 | 2 | 0 | 10 | /
Cc1ccccc1N1C(=O)CC(Sc2nnc(-c3ccccc3)o2)C1=O (configuration not stated) | 5 | 88* | 7 | -8 | 35* | 54 | ABHD5 PLIN5 conf=60*;HNF4 split-luc=98*
CCOc1ccccc1N(CC(=O)NC1CCCCC1)S(=O)(=O)c1ccc(C)cc1 | 17 | 93* | 1 | 2 | 1 | -12
CCc1nnc(NC(=O)c2ccc(S(=O)(=O)N3CCCCCC3)cc2)s1 | 8 | -3 | -3 | -1 | -7 | /
O=C(/C=C/c1ccccc1O)c1ccccc1 | / | 0 | / | / | 29* | / | ABHD5 PLIN5 conf=79*;HNF4 split-luc=64*
O=C(CN1CCN(C(C(=O)Nc2cc(C(F)(F)F)ccc2Cl)c2ccccc2)CC1)NC1CC1 (configuration not stated) | / | 80* | / | / | 3 | -4
CN(CC(=O)Nc1ccccc1Br)C(=O)c1ccccc1Cc1ccccc1 | 3 | -2 | 0 | -3 | -12 | /
COc1cc2c(cc1OC)C(C)N(CCc1ccc(Cl)cc1)CC2 (configuration not stated) | 26 | 62* | -1 | -4 | 24* | -12 | ABHD5 PLIN5 conf=24*;HNF4 split-luc=0
CCOC(=O)c1c[nH]c2c(Cl)ccc(Cl)c2c1=O | 17 | 10 | -1 | -5 | 13 | /
Cc1ccc(S(=O)(=O)N2CCOCC2)cc1NC(=O)COC(=O)c1ccccc1OCc1c(C)noc1C | -6 | -4 | 1 | 0 | 4 | /
CC(C)CN(C(=O)COC(=O)C12CC3CC(CC(O)(C3)C1)C2)c1c(N)n(Cc2ccccc2)c(=O)[nH]c1=O | / | 0 | / | / | 9 | /
COC(=O)C(=C/C(C)=C/c1cccnc1)C(=O)OC | 12 | -2 | 23 | 0 | 34* | / | ABHD5 PLIN5 conf=54*;HNF4 split-luc=53*
Cc1ccc(/C=C2/NC(=O)N(Cc3ccc(Br)cc3)C2=O)o1 | 45 | 43 | 2 | -3 | 55* | / | ABHD5 PLIN5 conf=63*;HNF4 split-luc=93*
O=C(COC(=O)CSc1cc(Cl)ccc1Cl)NCc1ccc2c(c1)OCO2 | -20 | 0 | -2 | 0 | -2 | /

Bioassay records (PubChem)
